Screening results from PubChem.
NS3 helicase inh – HCV NS3 helicase inhibition; NS3 helicase DNA unwinding, Cy5 molecular beacon fluorescence; inhibition, % at 10.9 µM; hit rate 0.56% among 290,000; AID 1800;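 active = inhibition above the mean of all tested compounds plus 3 SD, set per campaign, cut at about 35% in these data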;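 note: 0% = DMSO wells and 100% = thioflavine S control wells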
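assay system = NS3 helicase fragment of HCV | buffer or medium = MOPS pH 6.5, MgCl2, DTT, Tween20, BSA | timing = 60 min unwinding reaction at 25 °C after ATP addition | signal = Cy5 beacon fluorescence read at start and 1 h | read-out basis = % inhibition of unwinding | control set = low DMSO, high thioflavine S at 110 µM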
eIF4H FP inh – inhibitors of RNA binding by human eIF4H; inhibition, % at 35 µM; hit rate 0.94% among 290,000; eIF4H fluorescence polarization binding assay; AID 2012;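 note: calls also rest on retests at 20 µM and on dose response follow-up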
DNA FID counter-1 – fluorescent intercalator displacement, NS3 helicase counter-screen. inhibition, % at 7.9 µM. AID 1845. hit rate 0.17% among 290,000. DNA fluorescent intercalator displacement, fluorescence; in the data active = inhibition above about 37%;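 note: 0% = vehicle and 100% = reference compound; higher means more ethidium bromide displaced from hairpin DNA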
MLLE-PAM2 inh – blocks PAM2 peptide binding to the PABP1 MLLE domain; P11940; GST-MLLE / FITC-PAM2 fluorescence polarization; inhibition, % at 20 µM; hit rate 0.36% among 360,000; AID 588489; in the data active = inhibition above about 35%, passing the limit was not always enough;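 note: plate controls were DMSO wells with GST-MLLE for no effect and wells lacking GST-MLLE protein for full effect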
Target sequence (P11940 whole entry, looked up, the tested form may be a part): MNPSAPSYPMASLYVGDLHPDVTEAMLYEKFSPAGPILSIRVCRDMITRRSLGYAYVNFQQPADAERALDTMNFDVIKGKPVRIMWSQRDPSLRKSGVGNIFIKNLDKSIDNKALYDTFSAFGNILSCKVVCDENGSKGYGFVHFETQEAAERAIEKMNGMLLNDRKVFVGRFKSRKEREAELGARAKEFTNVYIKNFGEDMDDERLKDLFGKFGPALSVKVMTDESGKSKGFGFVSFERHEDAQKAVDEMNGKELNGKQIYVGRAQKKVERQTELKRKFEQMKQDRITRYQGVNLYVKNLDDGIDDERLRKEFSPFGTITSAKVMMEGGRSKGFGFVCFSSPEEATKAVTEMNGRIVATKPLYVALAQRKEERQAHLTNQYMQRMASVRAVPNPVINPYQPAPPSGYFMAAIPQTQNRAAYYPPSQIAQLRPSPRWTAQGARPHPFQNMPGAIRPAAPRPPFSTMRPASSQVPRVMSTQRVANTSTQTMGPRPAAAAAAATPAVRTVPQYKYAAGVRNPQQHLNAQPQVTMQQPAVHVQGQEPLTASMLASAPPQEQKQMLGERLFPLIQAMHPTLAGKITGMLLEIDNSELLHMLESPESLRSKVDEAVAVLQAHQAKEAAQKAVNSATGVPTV
core dimer inh – HCV core protein dimerization inhibition; TR-FRET GST/Flag-core106 dimerization, 1536-well; inhibition, % at 5 µM; hit rate 0.33% among 300,000;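 active = inhibition above the mean of all tested compounds plus 3 SD, set per screening campaign, cut at about 45% in these data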
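System: GST/Flag-tagged HCV core106 proteins. Incubation: compound-protein-antibody incubation 4 h at 22.5 °C. Technique: HTRF with 340 nm excitation, 617/671 nm emission. Medium: KF-containing HEPES buffer, pH 7.45, DTT, CHAPS, BSA. Read-out: inhibition (%) from 671 over 617 nm ratio. Also added: Eu(K)-anti-GST 90 ng/mL plus XL665-anti-Flag 1 µg/mL.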
PABP polyA inh – PABP-poly(A) binding inhibition; P11940; PABP-poly(A) RNA binding, fluorescence polarization; inhibition, % at 35 µM; hit rate 1% among 290,000; AID 2014;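 note: calls also rest on retests at 20 µM and on dose response follow-up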
NS3 helicase cf – confirmation of Hepatitis C virus NS3 helicase inhibitors | shares compounds with NS3 helicase inh | NS3 helicase DNA unwinding, Cy5 molecular beacon fluorescence | inhibition, % at 10.9 µM | hit rate 31% among 1,600 | AID 1943;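 active = inhibition above the mean of all tested compounds plus 3 SD, cutoff set per campaign, cut at about 36% in these data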
DNA FID counter-2 – intercalator displacement, NS3 helicase counter-screen. inhibition, % at 7.9 µM. DNA fluorescent intercalator displacement, fluorescence. shares compounds with NS3 helicase inh. hit rate 4% among 1,600; in the data active = inhibition above about 37%;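 note: 0% = vehicle and 100% = reference compound; higher means more displacement of ethidium bromide from the DNA hairpin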
FID counter DR – DNA intercalator displacement in dose response; shares compounds with NS3 helicase inh; fluorescent intercalator displacement from DNA, fluorescence; IC50, µM; 120 tested, under 10 active
* marks the source's active call; other numbers are inactive results; i = inactive; ? = inconclusive; · = no result given; + = active, no number. A selection: hits, their analogues and other compounds. The true share with any hit is near 2%. Unless noted, the rule behind the calls is not given here.

SMILES	NS3 helicase inh	eIF4H FP inh	DNA FID counter-1	MLLE-PAM2 inh	core dimer inh	PABP polyA inh	NS3 helicase cf	DNA FID counter-2	others
Cc1onc(-c2ccccc2)c1C(=O)N/N=C/c1ccco1	40.0*	8.1	-23.9	-5.9	1.5	1.6	-11.9	-7.5
CCOC(=O)CSc1ccc(S(=O)(=O)N2CCCCC2)cc1[N+](=O)[O-]	-0.3	-0.7	2.2	-0.7	-0.4	89.8	·	·
CCOC(=O)/C=C/C(=O)N1CCc2ccccc21	5.9	-8.5	-3.2	-17.2	-4.3	2.7	·	·
CN(C)c1ccc(C=C2SC(=S)N(Cc3ccco3)C2=O)cc1	·	·	·	i	·	·	·	·
COc1ccc(NC(=O)NNC(=O)c2ccc3ccccc3c2O)c(OC)c1	-2.5	-4.3	-13.4	-2.9	-14.8	-1.7	·	·
Cc1ccc(-c2cc(C(=O)O)c3cc(Br)ccc3n2)s1	38.4*	-3.1	-21.7	-11.3	·	19.0	37.5*	-5.9
O=C1/C(=C/C=C/c2ccco2)SC(=S)N1NS(=O)(=O)c1ccccc1	65.6*	88.6*	1.2	-2.4	65.3*	89.3*	72.9*	16.6
CCSc1nc2c(c(=O)[nH]1)C(c1cccnc1)C(C(=O)OC)=C(C)N2 (stereo unspecified)	39.2*	-3.5	-15.8	2.2	5.6	3.9	-2.5	-0.5
Cc1nc(C)c(C(=O)OCC(=O)NCc2ccccc2Cl)s1	·	·	·	5.0	·	·	·	·
S=C(Nc1ccc(N2CCOCC2)cc1)Nc1ccc2nc(-c3ccco3)c(-c3ccco3)nc2c1	54.7*	?	-19.3	91.6	83.1*	?	17.7	-4.0
Cc1cccc(CSc2nc3sc(C)c(C)c3c(=O)n2Cc2ccco2)c1	39.2*	-1.6	-9.3	1.0	2.2	2.2	-8.7	7.4
O=C(Nc1ccon1)c1nc[nH]c1C(=O)N1CCN(c2ccccc2)CC1	·	·	·	-6.5	·	·	·	·
O=C(CCN1C(=O)/C(=C/c2ccco2)SC1=S)Nc1ccc(O)cc1C(=O)O	41.7*	100.6*	10.2	11.2	·	93.8*	65.7*	13.1
Cc1cccc(OCCNC(=O)CCc2ccccc2)c1	·	·	·	2.4	-0.6	·	·	·
O=C(NC(Cc1ccccc1)C(=O)O)/C(=C\c1ccco1)NC(=O)c1ccccc1 (stereo unspecified)	36.5*	90.9*	-37.8	7.2	-0.9	+	54.1*	-16.7
CCc1ccc(N2NC(=O)/C(=C/C=C/c3ccco3)C2=O)cc1	49.6*	10.7	-14.7	10.8	0.2	1.6	46.1*	31.0
CC(C)c1ccc(/C=C/c2[nH]c(=O)[nH]c(=O)c2[N+](=O)[O-])cc1	56.2*	-7.4	-8.8	-0.4	5.7	0.3	52.7*	5.4
COc1ccc(C(=O)Nc2ccc(NC(=O)Cc3ccccc3)cn2)cc1	-0.7	-6.8	-14.8	8.9	-8.8	-3.8	·	·
COc1cc(/C=C2/C(=O)NN(c3ccc(F)cc3)C2=O)cc(Cl)c1O	36.4*	?	-10.5	-151.0	-3.7	?	34.3	6.8
O=C(O)c1ccc(N/N=C/c2ccc(-c3cc(Cl)ccc3Cl)o2)cc1	40.4*	59.2	-21.1	-10.1	13.5	1.2	62.5*	14.2
CCOc1ccc(NC(=O)COc2ccc(C(=O)NCc3cccc(OC)c3)cc2OC)cc1	·	·	·	-0.1	·	·	·	·
C=CS(=O)(=O)N(Cc1ccccc1Br)[C@H](CO)CC(C)C	·	·	·	7.1	·	·	·	·
COc1ccc(NC(=O)C2(C)Cc3c(-c4cccc(C(F)(F)F)c4)ccnc3O2)cn1 (stereo unspecified)	·	·	·	-8.8	·	·	·	·
O=c1cc(O)c2ccc(O)cc2o1	-0.3	13.0	1.6	9.9	-1.9	13.4	·	·
O=C(CSCc1cc(=O)n2ccsc2n1)Nc1ccccc1	-0.4	·	-3.5	11.0	0.4	·	·	·
